Activity calls are given as the source filed them. The rule behind the calls is not given here.
Key:
[1] = system: Plasmodium falciparum; test: Antiplasmodial activity against artemisinin-tolerant Plasmodium falciparum F32-Tanzania assessed as time required to reach 5% parasitaemia at 1 uM treated for 96 hrs; format: functional
In short: (§1)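 Sorbitol-synchronized ring cultures (5% parasitemia, 2.5% hematocrit) in O+ human RBCs, RPMI with 5% human serum, 37°C, 5% CO2. Medium was swapped for artemisinin-containing medium for 48 or 96 h, then washed out and culture resumed drug-free. Parasitemia was tracked to record days to reach 5%; cultures with no parasites by day 21 were scored as no recovery. Runs were done at least three times, except 48 h/70 μM and the 96 h conditions, which were done once.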

[2] = system: Plasmodium falciparum; test: Antiplasmodial activity against artemisinin-tolerant Plasmodium falciparum F32-Tanzania assessed as inhibition of parasite growth at 9 uM measured after 24 to 30 hrs of drug removal by FACS analysis in presence of sorbitol; format: functional, organism-based
[3] = system: Plasmodium falciparum; test: Antiplasmodial activity against artemisinin-tolerant Plasmodium falciparum F32-Tanzania assessed as time required to reach 5% parasitaemia at 9 uM treated for 48 hrs; format: functional; in short: as §1
[4] = system: Plasmodium falciparum; test: Antiplasmodial activity against artemisinin-tolerant Plasmodium falciparum F32-Tanzania assessed as time required to reach 5% parasitaemia at 70 uM treated for 48 hrs; format: functional; in short: as §1
[5] = system: Plasmodium falciparum; test: Antiplasmodial activity Plasmodium falciparum F32-Tanzania assessed as decrease in appearance of parasite quiescent rings at 9 uM after 48 hrs by rhodamine 123 staining; format: functional, organism-based
In short: (§2)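 Infected RBCs were stained with R123 (1 μg/ml in RPMI, 37°C, 5 min), washed, and incubated 30 min under culture conditions. Nuclei were counterstained with DAPI (1 μg/ml, 37°C, 20 min). Thin smears were read the same day by epifluorescence; R123-positive (polarized mitochondria) parasites were scored as viable.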

[6] = system: Plasmodium falciparum; test: Antiplasmodial activity against Plasmodium falciparum F32-Tanzania assessed as inhibition of parasite growth at 70 uM treated for 48 hrs; format: functional, organism-based; in short: as §1
[7] = system: Plasmodium falciparum; test: Antiplasmodial activity against artemisinin-tolerant Plasmodium falciparum F32-Tanzania assessed as time required to reach 5% parasitaemia at 35 uM treated for 48 hrs; format: functional; in short: as §1
[8] = system: Plasmodium falciparum; test: Antiplasmodial activity against artemisinin-tolerant Plasmodium falciparum F32-Tanzania assessed as decrease in appearance of late-stage parasites at 9 uM after 24 hrs by FACS analysis; format: functional, organism-based
In short: (§3)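 Samples were stained with DAPI (1 μg/ml) and analysed immediately by flow cytometry (400,000 events). Gates were calibrated with uninfected RBCs, sorbitol-synchronized rings, and magnetically isolated trophozoites and schizonts.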

[9] = system: Plasmodium falciparum; test: Antiplasmodial activity against artemisinin-tolerant Plasmodium falciparum F32-Tanzania assessed as decrease in parasite recovery time at 9 uM treated for 48 hrs in presence of 0.5 uM MDR1 inhibitor penfluridol; format: functional, organism-based
[10] = system: Plasmodium falciparum; test: Antiplasmodial activity against artemisinin-tolerant Plasmodium falciparum F32-Tanzania assessed as decrease in appearance of late trophozoites at 9 uM after 48 hrs by rhodamine 123 staining; format: functional, organism-based; in short: as §2
[11] = system: Plasmodium falciparum; test: Antiplasmodial activity against artemisinin-tolerant Plasmodium falciparum F32-Tanzania assessed as decrease in occurrence of normal parasite cell cycle at 9 uM measured after 24 to 30 hrs of drug removal by rhodamine 123 staining; format: functional, organism-based; in short: as §2
[12] = system: Plasmodium falciparum; test: Antiplasmodial activity against artemisinin-tolerant Plasmodium falciparum F32-Tanzania assessed as decrease in appearance of late-stage parasites at 9 uM measured after 24 hrs of drug removal by FACS analysis; format: functional, organism-based; in short: as §3
[13] = system: Plasmodium falciparum; test: Antiplasmodial activity against Plasmodium falciparum F32-Tanzania assessed as time required to reach 5% parasitaemia at 18 uM treated for 48 hrs; format: functional; in short: as §1
[14] = system: Plasmodium falciparum; test: Antiplasmodial activity against Plasmodium falciparum F32-Tanzania assessed as inhibition of parasite growth at 35 uM treated for 48 hrs; format: functional, organism-based; in short: as §1
[15] = system: Plasmodium falciparum; test: Antiplasmodial activity against artemisinin-tolerant Plasmodium falciparum F32-Tanzania assessed as parasitaemia at 9 uM after 48 hrs by rhodamine 123 staining; format: functional; in short: as §2
[16] = system: Plasmodium falciparum; test: Antiplasmodial activity Plasmodium falciparum F32-Tanzania assessed as decrease in appearance of mature parasite forms at 9 uM measured after 24 to 30 hrs of drug removal by rhodamine 123 staining; format: functional, organism-based; in short: as §2
[17] = system: Plasmodium falciparum; test: Antiplasmodial activity against Plasmodium falciparum F32-Tanzania assessed as inhibition of parasite growth at 1 uM treated for 96 hrs; format: functional, organism-based; in short: as §1
[18] = system: Plasmodium falciparum; test: Antiplasmodial activity against artemisinin-tolerant Plasmodium falciparum F32-Tanzania assessed as decrease in appearance of late trophozoites at 9 uM after 24 hrs by rhodamine 123 staining; format: functional, organism-based; in short: as §2
[19] = system: Plasmodium falciparum; test: Antiplasmodial activity against Plasmodium falciparum F32-Tanzania assessed as inhibition of parasite growth at 0.1 uM treated for 96 hrs; format: functional, organism-based; in short: as §1
[20] = system: Plasmodium falciparum; test: Antiplasmodial activity against artemisinin-tolerant Plasmodium falciparum F32-Tanzania assessed as decrease in appearance of late-stage parasites at 9 uM after 48 hrs by FACS analysis; format: functional, organism-based; in short: as §3
[21] = system: Plasmodium falciparum; test: Antiplasmodial activity against artemisinin-tolerant Plasmodium falciparum F32-Tanzania assessed as time required to reach 5% parasitaemia at 18 uM treated for 48 hrs; format: functional; in short: as §1
[22] = system: Plasmodium falciparum; test: Antiplasmodial activity against Plasmodium falciparum F32-Tanzania assessed as time required to reach 5% parasitaemia at 9 uM treated for 48 hrs; format: functional; in short: as §1
[23] = system: Plasmodium falciparum; test: Antiplasmodial activity against artemisinin-tolerant Plasmodium falciparum F32-Tanzania assessed as inhibition of parasite growth at 9 uM after 48 hrs by FACS analysis in presence of sorbitol; format: functional, organism-based
[24] = system: Plasmodium falciparum; test: Antiplasmodial activity against artemisinin-tolerant Plasmodium falciparum F32-Tanzania assessed as decrease in appearance of late trophozoites at 9 uM measured after 24 to 30 hrs of drug removal by rhodamine 123 staining; format: functional, organism-based; in short: as §2
[25] = system: Plasmodium falciparum; test: Antiplasmodial activity against artemisinin-tolerant Plasmodium falciparum F32-Tanzania assessed as time required to reach 5% parasitaemia at 0.1 uM treated for 96 hrs; format: functional; in short: as §1
[26] = system: Plasmodium falciparum; test: Antiplasmodial activity against artemisinin-tolerant Plasmodium falciparum F32-Tanzania assessed as decrease in appearance of late schizonts at 9 uM measured after 24 to 30 hrs of drug removal by rhodamine 123 staining; format: functional, organism-based; in short: as §2
[27] = system: Plasmodium falciparum; test: Antiplasmodial activity against artemisinin-tolerant Plasmodium falciparum F32-Tanzania assessed as time required to reach 5% parasitaemia at 2.6 uM treated for 48 hrs; format: functional
In short: (§4)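 Sorbitol-synchronized ring-stage cultures at 5% parasitemia and 2.5% hematocrit in human O+ erythrocytes, in RPMI with human serum at 37°C under 5% CO2. Drug-containing medium for 48 h, then RPMI wash and return to drug-free culture. Endpoint was days to reach 5% parasitemia, followed up to 21 days. Three or more independent experiments; mean ± SD.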

[28] = system: Plasmodium falciparum; test: Antiplasmodial activity against Plasmodium falciparum F32-Tanzania assessed as time required to reach 5% parasitaemia at 2.6 uM treated for 48 hrs; format: functional; in short: as §4
[29] = system: Plasmodium falciparum; test: Antiplasmodial activity against Plasmodium falciparum F32-Tanzania assessed as time required to reach 5% parasitaemia at 0.2 uM treated for 48 hrs; format: functional; in short: as §4
[30] = system: Plasmodium falciparum; test: Antiplasmodial activity against artemisinin-tolerant Plasmodium falciparum F32-Tanzania assessed as time required to reach 5% parasitaemia at 0.2 uM treated for 48 hrs; format: functional; in short: as §4

Question: What does the source list for `C[C@@H]1CC[C@H]2[C@@H](C)C(=O)O[C@@H]3O[C@@]4(C)CC[C@@H]1[C@]32OO4` [ARTEMISININ]?
Answer: Time [1]: 16 days; inhibition [2]: Active; Time [3]: 6 days; Time [4]: 17 days; Activity [5]: Active; inhibition [6]: Active; Time [7]: 11 days; Activity [8]: Active; Activity [9]: Active; Activity [10]: Active; Activity [11]: inactive; Activity [12]: inactive; Time [13]: <=17 day; inhibition [14]: Active; Activity [15]: 0.1%; Activity [16]: Active; inhibition [17]: Active; Activity [18]: Active; inhibition [19]: Active; Activity [20]: Active; Time [21]: 7 days; Time [22]: 16 days; inhibition [23]: Active; Activity [24]: inactive; Time [25]: 15 days; Activity [26]: inactive

Question: What does the source list for `C[C@H]1[C@H](OC(=O)CCC(=O)O)O[C@@H]2O[C@@]3(C)CC[C@H]4[C@H](C)CC[C@@H]1[C@@]24OO3` [ARTESUNATE]?
Answer: Time [3]: 8 days; Time [27]: 6 days; Time [28]: 14 days; Time [22]: 15 days

Question: With `CCN(CC)CCCC(C)Nc1ccnc2cc(Cl)ccc12` (configuration not stated) [CHLOROQUINE] as the compound, how does the Time [29] read?
Answer: The Time was 14 days.

Question: What about the Time [30] of the same compound?
Answer: Its Time is 14 days.

Reference: ChEMBL document CHEMBL1255433 (Antimicrob Agents Chemother, 2010)
